Compound activity deposited in PubChem BioAssay by Sanford-Burnham Center for Chemical Genomics.
Compounds with a hit are over-represented: about 3.3% of the library has one in this group of screens.
CendR NRP1 mod – modulators of CendR peptide binding to human neuropilin-1; FAM-RPARPAR peptide binding to NRP-1, fluorescence polarization; inhibition, % at 25 µM; hit rate 0.85% among 360,000; AID 602438;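 active = inhibition or corrected inhibition above about 18%, plus a signal ratio from 0.5 to 1.5, limit read from the data, passing the limit was not always enough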
SENP8 block-1 – SENP8 (human) protease inhibition; Q96LD8; recombinant SENP8, Nedd8 substrate fluorescence; inhibition, % at 20 µM; hit rate 0.64% among 360,000; AID 602440; in the data active = inhibition mostly above about 40%, no sharp cut-off; inactive = mostly below about 27%
Target sequence (Q96LD8 whole entry, looked up): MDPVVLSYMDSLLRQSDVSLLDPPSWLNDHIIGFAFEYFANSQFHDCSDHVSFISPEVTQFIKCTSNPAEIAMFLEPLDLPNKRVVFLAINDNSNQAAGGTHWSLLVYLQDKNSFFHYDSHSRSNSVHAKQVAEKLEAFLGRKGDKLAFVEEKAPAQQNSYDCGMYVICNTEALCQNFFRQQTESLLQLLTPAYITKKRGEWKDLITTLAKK
SENP6 block – SENP6 protease inhibition; Recombinant SENP6 catalytic domain, aminoluciferin luminescence; hit rate 1.8% among 330,000; Q9GZR1; inhibition, % at 10 µM;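 active = inhibition above about 50% at the single tested dose, limit read from the data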;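 note: plate controls were DMSO wells with enzyme for no effect and DMSO wells lacking enzyme for full effect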
SENP7 block – SENP7 protease inhibition; Q9BQF6; recombinant SENP7, Z-RLRGG-aminoluciferin luminescence, 40 min; inhibition, % at 5 µM; hit rate 1.5% among 330,000; AID 434973;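 active = inhibition above about 50% at the single test dose, limit read from the data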;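 note: plate controls were DMSO with enzyme for no effect and no enzyme buffer wells for full effect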
SENP1 FRET inh – blocks the human SENP1 SUMO protease catalytic domain | Q9P0U3 | recombinant SENP1 catalytic domain, CyPet-SUMO1-YPet FRET cleavage | inhibition, % at 10 µM | hit rate 0.21% among 360,000;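 active = inhibition at least 30% at 10 µM, raw YFP signal under a set limit, fluorescence ratio 0.5 to 1.5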;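 note: 0% = enzyme with DMSO and 100% = no enzyme wells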
Target sequence (Q9P0U3 419-644 limits assumed): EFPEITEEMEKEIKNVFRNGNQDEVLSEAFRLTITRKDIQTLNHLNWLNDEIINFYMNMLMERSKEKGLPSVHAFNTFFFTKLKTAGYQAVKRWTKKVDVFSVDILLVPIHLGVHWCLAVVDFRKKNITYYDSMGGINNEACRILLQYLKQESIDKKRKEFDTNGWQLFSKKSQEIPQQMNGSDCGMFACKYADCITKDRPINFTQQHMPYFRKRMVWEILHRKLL
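Material: hSENP1 catalytic domain, recombinant; medium: Tris pH 8 with BME, BSA, NP40 and catalase; compound: single concentration of 10 µM compound, 0.5% DMSO final; technique: FRET read of cyan and yellow fluorescence; timing: 50 min enzyme reaction, room temperature, light-protected; reagent: SFCypet-SUMO1-SFYpet substrate at 25 nM; control set: no-enzyme low, enzyme-DMSO high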
SENP8 block-2 – blocks the human protease SENP8 | Q96LD8 | purified SENP8, Z-RLRGG-aminoluciferin cleavage, luminescence | inhibition, % at 10 µM | hit rate 1.2% among 330,000 | AID 2540; in the data active = inhibition above about 50%
SENP8 confirm – human SENP8 inhibition, confirmed. shares compounds with SENP7 block. Recombinant SENP8, Z-RLRGG-aminoluciferin luminescence, 60 min. inhibition, % at 12.5 µM. hit rate 40% among 6,200. AID 488912;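 active = mean inhibition across replicates above about 50%, limit read from the data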
SENP6 conf – confirmation of human SENP6 protease inhibitors. shares compounds with SENP7 block. recombinant SENP6, Z-RLRGG-aminoluciferin luminescence. inhibition, % at 12.5 µM. hit rate 58% among 6,200
SENP7 conf – confirmation of human SENP7 protease inhibitors | shares compounds with SENP7 block | recombinant SENP7, Z-RLRGG-aminoluciferin luminescence, 40 min | inhibition, % at 12.5 µM | hit rate 69% among 6,200 | AID 488917
Casp3 SENP sel – caspase-3 inhibition (SENP selectivity assay) | shares compounds with SENP7 block | purified caspase-3, Z-DEVD-aminoluciferin luminescence, 60 min | inhibition, % at 12.5 µM | hit rate 60% among 6,200 | AID 488918;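 active = mean inhibition above about 50%, limit read from the data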;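 note: plate controls were enzyme with DMSO for no effect and wells without caspase-3 for full effect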
Target sequence (P42574 28-227 limits assumed): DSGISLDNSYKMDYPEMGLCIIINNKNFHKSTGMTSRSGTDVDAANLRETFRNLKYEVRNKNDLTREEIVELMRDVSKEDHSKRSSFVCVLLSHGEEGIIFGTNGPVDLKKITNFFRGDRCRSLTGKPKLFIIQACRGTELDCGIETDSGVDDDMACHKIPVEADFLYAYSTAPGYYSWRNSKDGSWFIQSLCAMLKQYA
Luc interf – counter-screen for SENP inhibitors: luminescence interference; shares compounds with SENP7 block; Pre-incubated SENP8/Z-RLRGG-aminoluciferin, luciferase luminescence interference; inhibition, % at 12.5 µM; hit rate 39% among 6,200;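 active = mean inhibition above about 50% when retested at one dose, limit read from the data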;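 note: plate controls were DMSO wells with completed reaction for no effect and substrate without enzyme for full effect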
Numbers without * were called inactive; nt = no result shown; ! = repeats disagree.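 Rule for the calls, unless noted: active = mean inhibition above about 50% in the one-dose retest (limit read from the data); inactive = the rest.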

SMILES | CendR NRP1 mod | SENP8 block-1 | SENP6 block | SENP7 block | SENP1 FRET inh | SENP8 block-2 | SENP8 confirm | SENP6 conf | SENP7 conf | Casp3 SENP sel | Luc interf
CCOC(=O)c1sc(NC(=O)c2sccc2C)cc1C | -9 | -86 | 99* | 100* | 2 | 97* | 100* | 101* | 104* | 99* | 97*
O=C1NC[C@H](CCCCN2C[C@H](Cc3ccc(O)cc3)N(CCc3ccccc3)C(=O)C2=O)N(CCc2ccc(O)cc2)C1=O | -6 | 17 | nt | nt | 0 | nt | nt | nt | nt | nt | nt
COC(=O)CSc1nnc(-c2sc3ccccc3c2Cl)o1 | -1 | -306 | 70* | 56* | -5 | 28 | -5 | -3 | 5 | 9 | 2
COc1cc(OC)cc(-c2cc3ccc(OC)cc3cn2)c1 | -15 | -304 | 99* | 100* | 0 | 97* | 100* | 101* | 104* | 99* | 98*
COc1ccc(-c2ccc3sc4ccccc4c(=O)c3c2)cn1 | -12 | -392 | 95* | 101* | -107 | 15 | 14 | 21 | 8 | 74* | 14
Cc1sc2ncn(CC(=O)N3CCCC(C)C3)c(=O)c2c1S(=O)(=O)N1CCCCC1 (configuration not stated) | 8 | 9 | -8 | 0 | -1 | 0 | nt | nt | nt | nt | nt
O=S(=O)(/N=C(/Nc1nc2ccccc2s1)c1ccccc1)c1ccccc1 | -5 | -8 | 72* | 15 | 2 | 60* | 1 | 7 | 9 | 12 | 23
COc1ccc(C(=Cc2cc(OC)c(OC)cc2[N+](=O)[O-])C(=O)O)cc1 | 6 | -30 | nt | nt | -30 | nt | nt | nt | nt | nt | nt
C[C@@H]1CN([C@H](C)CO)C(=O)CCCn2nncc2CO[C@H]1CN(C)Cc1ccc2c(c1)OCO2 | 4 | -12 | nt | nt | -1 | nt | nt | nt | nt | nt | nt
CC1(C(=O)NS(=O)(=O)c2ccc(Cl)cc2)CCN1C(=O)Cc1ccccc1Cl (configuration not stated) | -6 | 21 | nt | nt | 2 | nt | nt | nt | nt | nt | nt
Cc1nc2ccc(C(=O)OCc3ccccc3Br)cc2nc1C | 9 | 10 | 67* | 56* | 0 | 47 | 15 | 12 | 44 | 13 | -4
Cc1ccc(-c2cc3onc(-c4ccccc4)c3c(=O)n2C)cc1 | 12 | 4 | 93* | 96* | -1 | 92* | 3 | 10 | 7 | 46 | 0
O=C(Nc1ccc2ccccc2c1)c1cnccn1 | -36 | -13 | 65* | 75* | -2 | 42 | 52* | 73* | 92* | 82* | 31
Cn1c(SCC(=O)Nc2ccc(C(=O)O)cc2)nc2scc(-c3ccccc3Cl)c2c1=O | -14 | 23 | -6 | -8 | 2 | 0 | nt | nt | nt | nt | nt
CC(C)COc1ccc(C(=O)Nc2sc3c(c2C(=O)O)CC(C)(C)OC3)cc1 | -10 | -373 | 30 | -1 | 1 | 28 | nt | nt | nt | nt | nt
COc1ccc(C(=O)NCC(=O)N/N=C/c2ccco2)cc1OC | -6 | 14 | 101* | -7 | -1 | -10 | 7 | 7 | 14 | 7 | 7
CC1(C)CC(=O)c2cc(C(=O)NC3CCSC3=O)c(=O)n(-c3ccccc3)c2C1 (configuration not stated) | 4 | -108 | 8 | 3 | 2 | -1 | nt | nt | nt | nt | nt
Cc1ccccc1-c1noc(-c2ccccc2F)n1 | -5 | 19 | 84* | 96* | 1 | 90* | 78* | 78* | 94* | 81* | 61*
O=C(CNc1cccc2ccccc12)N/N=C/c1ccc(C(=O)O)cc1 | -21 | -199 | 71* | 30 | -7 | 58* | -8 | -3 | -5 | 4 | 3
O=C(N/N=C/c1c(O)ccc2ccccc12)c1[nH]ncc1Br | -24 | -40 | 51* | 19 | -25 | 18 | 33 | 41 | 77* | 28 | 48
CC1=NN(c2ccccc2)C(=O)/C1=C/c1cccc(C)c1 | -2 | 70* | 23 | 52* | 3 | -1 | 2 | 16 | -1 | -2 | -4
COc1ccc(C)c2sc(=NC(=O)C(C)C)n(C)c12 | -12 | -46 | -6 | 5 | -2 | -6 | nt | nt | nt | nt | nt
O=C(Oc1ccc(/C=N/O)cc1)c1ccccc1Cl | 1 | -6 | 86* | 71* | 3 | 63* | 81* | 77* | 94* | 77* | 75*
COc1ccc(-c2cc(C(=O)NCc3ccc(C(F)(F)F)cc3)[nH]n2)c(C)c1 | 8 | 13 | nt | nt | -1 | nt | nt | nt | nt | nt | nt
COC(=O)CCN1CCC2CC1c1cc(-c3cccc(C)c3)ccc12 (configuration not stated) | 17 | -2 | nt | nt | -2 | nt | nt | nt | nt | nt | nt
SMILES | CendR NRP1 mod | SENP8 block-1 | SENP6 block | SENP7 block | SENP1 FRET inh | SENP8 block-2 | SENP8 confirm | SENP6 conf | SENP7 conf | Casp3 SENP sel | Luc interf
NS(=O)(=O)c1ccc2nc(NC(=O)Nc3ccccc3F)sc2c1 | -37 | -4 | 76* | 59* | -9 | 59* | 69* | 71* | 90* | 58* | 76*
COc1ccc(OC(=O)Nc2ccccc2)cc1 | -8 | 10 | 82* | -8 | 2 | 83* | 2 | 88* | 100* | 92* | 86*
CC1Cc2ccccc2N1C(=O)CN(C)CC(=O)Nc1ccc(F)cc1 (configuration not stated) | 3 | 9 | 2 | -2 | 0 | 0 | nt | nt | nt | nt | nt
N#CC1=C2CCCCC2(O)NC1=O (configuration not stated) | 0 | 11 | nt | nt | 1 | nt | nt | nt | nt | nt | nt
C/C(=N\Nc1ccc(S(N)(=O)=O)cc1[N+](=O)[O-])c1ccccc1O | 6 | 39 | -22 | -1 | 1 | -10 | nt | nt | nt | nt | nt
O=S(=O)(O)c1ccc(N=Nc2ccccc2)cc1 | -2 | 26 | 67* | 51* | 0 | 52* | -6 | 36 | 71* | 76* | 53*
Cc1ccnc(NC(=O)c2oc3ccccc3c2C)c1 | 4 | 9 | 81* | 85* | 0 | 72* | 52* | 85* | 81* | 58* | 44
Cc1cccc(NC(=O)COC(=O)c2nn(-c3ccccc3C(F)(F)F)cc2O)c1C | -7 | -63 | nt | nt | -1 | nt | nt | nt | nt | nt | nt
Cc1ccc(S(=O)(=O)N2CCOCC2)cc1NC(=O)Cn1cc(C(F)(F)F)cc(Cl)c1=O | -6 | -4 | -9 | 4 | 2 | -4 | nt | nt | nt | nt | nt
Cn1cccc1C(=O)C(=O)Nc1ccc(F)c(F)c1 | -7 | 8 | 89* | 83* | 4 | 80* | 43 | 39 | 77* | 53* | 42
COCCn1c(C)cc(C(=O)COC(=O)c2n[nH]c3ccccc23)c1C | -15 | 21 | 71* | 86* | 2 | 82* | 94* | 94* | 100* | 92* | 87*
